The list is not random: actives were taken first. Their share in the collection is about 1.8%.
PERK inh: inhibitors of human PERK kinase. inhibition, % at 5.6 µM. CHO PERK-DD fusion, SEAP luminescence translation reporter. 0.17% of 220,000 active. Q9NZJ5;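 active means inhibition above the mean inhibition of all tested compounds plus 3 SD, set separately per screening campaign, cut at about 2.9% in these data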;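 further: PERK kinase domain activated by AP20187 dimerizer at 100 nM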
STAT3 inh: STAT3 signaling inhibition | inhibition, % at 5.5 µM | 0.89% of 190,000 active | U3A cells, IL-6 STAT3-luciferase reporter, luminescence; host cell line lacks STAT1 | AID 862;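 active means inhibition above the mean inhibition across all screened compounds plus 3 SD, cut at about 44% in these data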
STAT3 activator: increases IL-6 driven STAT3 reporter signal; 0.91% of 190,000 active; U3A cells, IL-6 STAT3-luciferase reporter, luminescence; 100% = signal with IL-6 EC80 alone; activation (% of control), % at 5.6 µM; AID 871;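 active means activation above the screen-wide mean of compound activation plus 3 SD, cut at about 130% in these data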
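Test system: Human STAT1-deficient U3A cells with stable STAT3-luciferase reporter | Also added: Interleukin-6, 33 ng/mL | Timing: Compound pre-incubation 1 h before IL-6, then 6 h stimulation at 37 °C | Technique: Luciferase reporter luminescence | Read-out: Percent of IL-6-only median luminescence | Benchmarks: IL-6-only wells as 100% reference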
STAT1 inh-1: inhibitors of IFN-gamma induced STAT1 signaling; NIH 3T3 STAT1-luciferase reporter, luminescence; inhibition, % at 5.5 µM; 0.35% of 200,000 active;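 active means inhibition above a set limit, the mean inhibition across all tested compounds plus 3 SD, cut at about 34% in these data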
STAT1 inh-2: STAT1 inhibition, confirmation assay; shares compounds with STAT1 inh-1; NIH 3T3 STAT1-luciferase reporter, IFN-gamma, luminescence; inhibition, % at 5.5 µM; 55% of 200 active;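 active means triplicate mean inhibition exceeding the hit cutoff computed for the primary STAT1 screen, cut at about 35% in these data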
NFkB inh: counter-screen for STAT1 inhibitors: NF-kappaB inhibition; shares compounds with STAT1 inh-1; 30% of 200 active; HEK293T NF-kB luciferase reporter, TNF-alpha induced, luminescence; inhibition, % at 5.7 µM;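 active means inhibition above the mean of solvent-only control wells plus 3 SD of those wells, cut at about 15% in these data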
STAT3 inh STAT1c: counter-screen for STAT1 inhibitors: STAT3 inhibition. shares compounds with STAT1 inh-1. U3A cells, IL-6 STAT3 luciferase reporter, luminescence; cells lacking STAT1. inhibition, % at 5.7 µM. 20% of 200 active. AID 1310;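 active means inhibition above the mean of solvent-only control wells plus 3 SD, set per campaign, cut at about 25% in these data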
Hits are given with their value; i = inactive; nt = no result shown.

SMILES | PERK inh | STAT3 inh | STAT3 activator | STAT1 inh-1 | STAT1 inh-2 | NFkB inh | STAT3 inh STAT1c
COC(=O)c1ccc(OC(=O)CS(=O)c2ccccc2[N+](=O)[O-])cc1 (stereo not given) | i | i | i | i | nt | nt | nt
Cc1cccc(-n2cc(-c3ccccc3)c3c(N4CCOCC4)ncnc32)c1 | i | i | i | 37.8 | i | i | i
CC1CCN(C(=O)CSc2nc3ccccc3s2)CC1 | i | i | i | i | nt | nt | nt
Cc1ccc(NC(=O)CNc2ccccc2CN(C)C2CCCCC2)cc1 | i | i | i | i | nt | nt | nt
Cc1cc(=O)n(C(NC(=O)c2ccccc2)C(=O)c2ccccc2)cn1 (stereo not given) | i | i | i | 41.7 | 45.8 | i | i
Cc1cc(C)n2nc(SCC(=O)c3cc(C)n(CC4CCCO4)c3C)nc2n1 (stereo not given) | i | i | i | i | nt | nt | nt
O=C(c1ccco1)N1CCN(c2ncnc3c2[nH]c2ccccc23)CC1 | i | i | i | 43.5 | 46.9 | i | i
CC1=NC(=O)C(N=Nc2ccccc2C(=O)O)N1c1ccccc1 (stereo not given) | i | i | i | 64.9 | 49.5 | 15.8 | i
COc1ccc(-c2cc(C(F)(F)F)nc(S(C)(=O)=O)n2)cc1 | i | i | i | i | nt | nt | nt
O=C(Nc1cccc2ncccc12)c1ccc(OCc2ccccc2)cc1 | i | i | i | i | nt | nt | nt
CC(C)(C)C1CCc2c(sc(NC(=O)c3cccs3)c2C(N)=O)C1 (stereo not given) | i | i | i | 53.5 | i | i | i
CCOC(=O)N1CCN(C(=O)c2ccc3c(=O)n(-c4ccccc4F)c(=S)[nH]c3c2)CC1 | i | i | i | 39.6 | i | i | i
COc1ccc(-c2noc(CN(C)C(=O)Nc3ccccc3)n2)cc1 | i | i | i | i | nt | nt | nt
O=C(c1ccco1)N1CCN(c2ncnc3c2[nH]c2ccc(Br)cc23)CC1 | i | i | i | 37.0 | 37.2 | i | i
Cc1cc(C)n(CCC(=O)Nc2cccc(F)c2)n1 | i | i | i | i | nt | nt | nt
Cc1cc(SCC(=O)OCC(=O)NCC2CCCO2)c(C)cc1Br (stereo not given) | i | i | i | i | nt | nt | nt
Cn1nnnc1Sc1ncnc2scc(-c3ccc(F)cc3)c12 | i | i | i | 37.5 | 50.0 | i | i
COCC(C)NC(=O)CCS(=O)(=O)c1nc(-c2ccc(OC)cc2)cc(C(F)(F)F)n1 (stereo not given) | i | i | i | 42.9 | 50.9 | i | i
Clc1ccccc1N1CCN(c2ncnc3nc[nH]c23)CC1 | i | i | i | 36.6 | i | i | i
COc1ccc(CNC(=O)C(c2ccc(C)cc2)N(Cc2cccs2)C(=O)c2ccc3c(c2)OCCO3)cc1 (stereo not given) | i | i | i | 38.3 | i | i | i
Cc1cc(C)n(-c2nnc3n2N=C(c2ccccc2)CS3)n1 | i | i | i | i | nt | nt | nt
CCC(=O)Nc1ccc(-c2nc3ccccc3c(=O)o2)cc1 | i | i | i | 39.3 | i | i | i
c1ccc(Cn2ccc(-c3cnc(-c4ccccc4)s3)n2)cc1 | i | i | i | i | nt | nt | nt
O=C(c1ccco1)N1CCN(c2ccnc3cc(Cl)ccc23)CC1 | i | i | i | 35.4 | 43.5 | 24.4 | i
CC(C)(C)c1ccc(Oc2ncccc2NC(=O)c2cccs2)cc1 | i | nt | nt | nt | nt | nt | nt
SMILES | PERK inh | STAT3 inh | STAT3 activator | STAT1 inh-1 | STAT1 inh-2 | NFkB inh | STAT3 inh STAT1c
CCOC(=O)N1CCN(C(=O)/C=C/c2c(C)nn(-c3ccc(F)cc3)c2Cl)CC1 | i | i | i | 61.9 | 39.7 | i | i
CCOC(=O)N1CCN(C(=O)c2ccc(-n3c(=S)[nH]c4ccccc4c3=O)cc2)CC1 | i | i | i | 60.3 | 47.9 | i | i
Clc1ccc(/C=N/Nc2nnc(-c3ncc[nH]3)c3ccccc23)cc1 | i | i | i | i | nt | nt | nt
CCC(C)(C)C1CCc2c(sc(NC(=O)c3cccs3)c2C(N)=O)C1 (stereo not given) | i | i | i | i | nt | nt | nt
Cc1cc(NC(=O)CCCS(=O)(=O)c2nc(-c3cccs3)cc(C(F)(F)F)n2)no1 | i | i | i | 47.2 | 47.5 | i | i
Cc1cc(C)cc(OCC(=O)NCC2CCCO2)c1 (stereo not given) | i | i | i | i | nt | nt | nt
Cc1cccc(N(Cc2ccccc2)C(=O)CCl)c1 | i | i | i | 35.4 | i | i | 28.6
Cc1oc(-c2cc(F)ccc2F)nc1CN1CCN(C)C(=O)[C@@H]1C | i | i | i | i | nt | nt | nt
Cn1c(=O)[nH]c(=O)c2c1nc(CN1CCN(c3cccc(Cl)c3)CC1)n2CCc1ccccc1 | i | i | i | i | nt | nt | nt
Cc1ccc(C(=O)NC(=S)Nc2ccc(-c3ccc(CO)o3)cc2)cc1 | i | i | i | 63.8 | i | i | i
O=C(O)/C=C/C(=O)Nc1ccc(N2CCOCC2)nc1N1CCOCC1 | i | nt | nt | nt | nt | nt | nt
O=C(O)CSc1nnc(NC(=O)c2ccc3c(c2)OCO3)s1 | i | i | i | 37.6 | i | 19.7 | i
CCCS(=O)(=O)c1nnnn1-c1cccc(OC)c1 | i | i | i | 45.6 | 51.5 | 23.6 | i
CCCn1nc(C(=O)OCC(=O)c2c(N)n(C)c(=O)n(C)c2=O)c2ccccc2c1=O | i | i | i | 48.6 | i | i | i
C=CCOc1cccc(C(=O)N2CCCC(CNS(=O)(=O)c3cccs3)C2)c1 (stereo not given) | i | i | i | i | nt | nt | nt
CCN1C(=O)/C(=C\N(C)C)S/C1=N\S(=O)(=O)c1ccc(C)cc1 | i | i | i | i | nt | nt | nt
O=c1c(Cc2c(F)cccc2Cl)c(O)ccn1C1CCCCCC1 | i | i | i | i | nt | nt | nt
O=C(OCc1nc2ccccc2s1)c1cccc(N2C(=O)CCC2=O)c1 | i | i | i | i | nt | nt | nt
COCCCNC(=O)C(=O)NCCCOC(C)C | i | i | i | i | nt | nt | nt
CCOc1cc(CNn2nnnc2N)cc(Cl)c1OCC(=O)NC(C)(C)C | i | i | i | i | nt | nt | nt
COc1cc(/C=C/C(=O)OCC(=O)NC(=O)NC(C)C)cc(S(=O)(=O)N2CCc3ccccc32)c1OC | i | i | i | 58.8 | 45.7 | 17.8 | i
COC(=O)c1sccc1NC(=O)c1cccs1 | i | nt | nt | nt | nt | nt | nt
Cn1nnnc1Sc1ncnc2scc(-c3ccccc3)c12 | i | i | i | 43.9 | 49.4 | i | i
O=C1C(=Cc2cccs2)C(=O)c2ccccc21 | i | i | i | i | nt | nt | nt
O=c1[nH][nH]c(-c2ccccc2)c1C=Nc1ccc(Cl)cc1 | i | i | i | i | nt | nt | nt
CS(=O)(=O)c1nc(-c2ccc(F)cc2)cc(C(F)(F)F)n1 | i | i | i | 44.5 | 38.6 | i | i
O=C(O)C(Cc1ccccc1)N=Cc1c(O)c2ccccc2oc1=O (stereo not given) | i | i | i | 40.7 | i | i | i
Clc1ccc(C[n+]2cc(-c3ccccc3)n3c2CCCCC3)c(Cl)c1 | i | i | i | 39.7 | i | i | 25.6
CCOC(=O)c1cc(-c2ccccc2)nc2ccc(C)cc12 | i | nt | nt | nt | nt | nt | nt

Screens as filed in PubChem BioAssay.
